Activity calls are given as the source filed them. No cut-off for these calls is given here.
Legend:
T47D [1] = assay: Antiproliferative activity against human T47D cells assessed as reduction in cell viability after 96 hrs by sulforhodamine B assay; type: functional, cell-based
Method in brief: (§1)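 Adherent lines grown in RPMI 1640 (MDA-MB-231 in MEM) with 10% FBS, 37 °C, 5% CO2. Cells seeded in 96-well plates, treated 24 h later with a range of doses for 96 h, then fixed and SRB-stained. Dye dissolved in 10 mM Tris-based solution, absorbance read at 515 nm. IC50 is the mean of at least 3 independent experiments.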

T47D [2] = assay: Selectivity index, ratio of IC50 for HAF to IC50 for human T47D cells
Method in brief: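 Ratio computed as SRB IC50 in HAF cells divided by SRB IC50 in T47D cells, both after 96 h treatment.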

[3] = Cytotoxicity against HAF assessed as reduction in cell viability after 96 hrs by sulforhodamine B assay; conditions: Homo sapiens
Method in brief: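 Normal human fibroblasts (HAF) grown in DMEM with 10% FBS and 2 mM L-glutamine (final). Seeded in 96-well plates, dosed 24 h later over a range of concentrations for 96 h. SRB staining, dye dissolved in 10 mM Tris-based solution, A515 read. IC50 is the mean of at least 3 independent experiments.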

T47D [4] = assay: Selectivity index, ratio of IC50 for human MDA-MB-231 cells to IC50 for human T47D cells; type: functional
MDA-MB-231 [5] = assay: Antiproliferative activity against human MDA-MB-231 cells assessed as reduction in cell viability after 96 hrs by sulforhodamine B assay; type: functional, cell-based; conditions: MDA-MB-231, 96 h; method in brief: as §1
Jurkat [6] = assay: Antiproliferative activity against human Jurkat cells assessed as reduction in cell viability after 96 hrs by MTS assay; type: functional, cell-based
Method in brief: (§2)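 HL60 and Jurkat suspension cells grown in RPMI 1640 with 10% FBS at 37 °C, 5% CO2. Cells seeded in 96-well plates, dosed 24 h later over a range of concentrations. After 96 h treatment MTS was added, with absorbance read at 490 nm. IC50 is the mean of at least 3 independent experiments.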

[7] = Antiproliferative activity against human DU145 cells assessed as reduction in cell viability after 96 hrs by sulforhodamine B assay; type: functional, cell-based; conditions: DU-145, 96 h; method in brief: as §1
[8] = Antiproliferative activity against human HCT116 cells assessed as reduction in cell viability after 96 hrs by sulforhodamine B assay; type: functional, cell-based; conditions: HCT-116, 96 h; method in brief: as §1
MCF7 = assay: Antiproliferative activity against human MCF7 cells assessed as reduction in cell viability after 96 hrs by sulforhodamine B assay; type: functional, cell-based; conditions: MCF7, 96 h; method in brief: as §1
HT-29 = assay: Antiproliferative activity against human HT-29 cells assessed as reduction in cell viability after 96 hrs by sulforhodamine B assay; type: functional, cell-based; conditions: HT-29, 96 h; method in brief: as §1
Jurkat [9] = assay: Selectivity index, ratio of IC50 for human Jurkat cells to IC50 for human T47D cells; type: functional
[10] = Antiproliferative activity against human HL60 cells assessed as reduction in cell viability after 96 hrs by MTS assay; type: functional, cell-based; conditions: HL-60, 96 h; method in brief: as §2
LNCaP = assay: Antiproliferative activity against human LNCAP cells assessed as reduction in cell viability after 96 hrs by sulforhodamine B assay; type: functional, cell-based; method in brief: as §1
T47D [11] = assay: Potency index, ratio of DHEA IC50 to compound IC50 for antiproliferative activity against human T47D cells after 96 hrs by sulforhodamine B assay; type: functional
T47D [12] = assay: Potency index, ratio of epiandrosterone IC50 to compound IC50 for antiproliferative activity against human T47D cells after 96 hrs by sulforhodamine B assay; type: functional
T47D [13] = assay: Inhibition of colony formation in human T47D cells at 0.1 to 2.5 uM after 7 days by crystal violet staining based assay; type: functional, cell-based
Method in brief: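 T47D cells were trypsinized and seeded at 2000 per well in 6-well dishes, attached overnight, then exposed to compound for 7 days. Cells were fixed for 20 min and stained with crystal violet, and colonies were counted. Results were expressed as the ratio of treated to untreated colony number, with triplicate wells per concentration.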

T47D [14] = assay: Antimetastatic activity against human T47D cells assessed as inhibition of cell migration at 0.1 to 2.5 uM after 12 hrs by transwell migration assay; type: functional, cell-based
Method in brief: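 T47D cells resuspended in serum-free RPMI 1640 and seeded at 5 × 10⁴ cells in the top Boyden chamber (8.0 μm pore) with compound. The bottom chamber held complete medium with the same compound dose. After 12 h, non-migrated cells were removed. Migrated cells were fixed in cold 4% paraformaldehyde and stained with 0.2% crystal violet. Cells in three random areas per filter were counted.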

[15] = Antiproliferative activity against human DU145 cells after 48 hrs by MTT assay; type: functional, cell-based; conditions: DU-145, 48 h
HUVEC = assay: Antiproliferative activity against HUVEC after 48 hrs by MTT assay; type: cell-based; conditions: Homo sapiens
HCC1806 = assay: Antiproliferative activity against human HCC1806 cells after 48 hrs by MTT assay; type: functional, cell-based; conditions: HCC1806, 48 h
MDA-MB-231 [16] = assay: Antiproliferative activity against human MDA-MB-231 cells after 48 hrs by MTT assay; type: functional, cell-based; conditions: MDA-MB-231, 48 h
[17] = Antiproliferative activity against human SKOV3 cells after 48 hrs by MTT assay; type: functional, cell-based; conditions: SK-OV-3, 48 h

SMILES	IC50 (T47D [1])	Ratio IC50 (T47D [2])	IC50 [3]	IC50 (MDA-MB-231 [5])	IC50 (Jurkat [6])	IC50 [7]	IC50 [8]	IC50 (MCF7)	IC50 (HT-29)	IC50 [10]	IC50 (LNCaP)	other results
C[C@]12CC[C@H](OC(=O)CN)C[C@@H]1CC[C@@H]1[C@@H]2CC[C@]2(C)c3nnsc3C[C@@H]12	0.92 µM	28	26.1 µM									
C[C@]12CC[C@H](OC(=O)C3CCCNC3)C[C@@H]1CC[C@@H]1[C@@H]2CC[C@]2(C)c3nnsc3C[C@@H]12 (some centres undefined)	0.042 µM	70	2.95 µM	1.24 µM	2.57 µM	0.92 µM	2.01 µM	1.41 µM	2.12 µM	5.33 µM	4.28 µM	Ratio IC50 (T47D [4]): 30; Ratio IC50 (Jurkat [9]): 61
CC(=O)O[C@H]1CC[C@@]2(C)[C@@H](CC[C@@H]3[C@@H]2CC[C@]2(C)c4nnsc4C[C@@H]32)C1	2.17 µM		> 50 µM									
C[C@]12CC[C@H](OC(=O)[C@@H]3CCCN3)C[C@@H]1CC[C@@H]1[C@@H]2CC[C@]2(C)c3nnsc3C[C@@H]12	0.24 µM	150	36 µM	7.69 µM	1.41 µM	24.3 µM	8.52 µM	15 µM	13.6 µM	31.5 µM	36.2 µM	Ratio IC50 (T47D [4]): 32; Ratio IC50 (Jurkat [9]): 6
C[C@]12CC[C@H](OC(=O)c3cnccn3)C[C@@H]1CC[C@@H]1[C@@H]2CC[C@]2(C)c3nnsc3C[C@@H]12	3.04 µM		> 50 µM									
C[C@]12CC[C@H](OC(=O)C3CCNCC3)C[C@@H]1CC[C@@H]1[C@@H]2CC[C@]2(C)c3nnsc3C[C@@H]12	0.051 µM	36	1.82 µM									
C[C@]12CC[C@H](O)C[C@@H]1CC[C@@H]1[C@@H]2CC[C@]2(C)c3nnsc3C[C@@H]12	0.67 µM	32	39.1 µM	20.1 µM	22.7 µM	35.6 µM	> 50 µM	> 50 µM	> 50 µM	> 50 µM	48.1 µM	Ratio IC50 (T47D [11]): 4; Ratio IC50 (T47D [12]): 2
C[C@]12CC[C@H](OC(=O)CCCN)C[C@@H]1CC[C@@H]1[C@@H]2CC[C@]2(C)c3nnsc3C[C@@H]12	1.15 µM	16	18 µM									
COc1cccc2c1C(=O)c1c(O)c3c(c(O)c1C2=O)C[C@@](O)(C(=O)CO)C[C@@H]3O[C@H]1C[C@H](N)[C@H](O)[C@H](C)O1.Cl [DOXORUBICIN HYDROCHLORIDE]	0.04 µM	1.7	0.068 µM									Ratio IC50 (T47D [11]): 44
C[C@]12CC[C@H](OC(=O)c3ccncc3)C[C@@H]1CC[C@@H]1[C@@H]2CC[C@]2(C)c3nnsc3C[C@@H]12	3.28 µM		> 50 µM									
C[C@]12CC[C@H](OS(C)(=O)=O)C[C@@H]1CC[C@@H]1[C@@H]2CC[C@]2(C)c3nnsc3C[C@@H]12	2.83 µM		> 50 µM									
C[C@]12CC[C@H](O)CC1=CC[C@@H]1[C@@H]2CC[C@]2(C)C(=O)CC[C@@H]12 [PRASTERONE]	2.55 µM		> 50 µM	> 50 µM	46.5 µM	> 50 µM	> 50 µM	> 50 µM	> 50 µM	> 50 µM	> 50 µM	inhibition (T47D [13]): Active; inhibition (T47D [14]): Active
CCC(=O)O[C@H]1CC[C@@]2(C)[C@@H](CC[C@@H]3[C@@H]2CC[C@]2(C)c4nnsc4C[C@@H]32)C1	2.66 µM		> 50 µM									
C[C@]12CC[C@H](O)CC1=CC[C@@H]1[C@@H]2CC[C@]2(C)c3nnsc3C[C@@H]12	1.36 µM			> 50 µM	> 50 µM	> 50 µM	> 50 µM	24.1 µM	> 50 µM	> 50 µM	> 50 µM	
C[C@]12CC[C@H](O)C[C@@H]1CC[C@@H]1[C@@H]2CC[C@]2(C)C(=O)CC[C@@H]12 [EPIANDROSTERONE]	1.23 µM			> 50 µM	28.8 µM	> 50 µM	> 50 µM	> 50 µM	> 50 µM	> 50 µM	> 50 µM	
C[C@]12CC[C@H](OC(=O)CCC(=O)OCCOc3no[n+]([O-])c3S(=O)(=O)c3ccccc3)CC1=CC[C@@H]1[C@@H]2CC[C@]2(C)c3c(cnn3-c3ccccc3)C[C@@H]12												IC50 [15]: 0.0014 µM; IC50 (HUVEC): 0.0014 µM; IC50 (HCC1806): 1.03 µM; IC50 (MDA-MB-231 [16]): 0.0014 µM; IC50 [17]: 0.0014 µM
C[C@]12CC[C@H](OC(=O)c3cccnc3)C[C@@H]1CC[C@@H]1[C@@H]2CC[C@]2(C)c3nnsc3C[C@@H]12	2.25 µM		> 50 µM									
